# HSV replic up – HSV replication enhancement | HSV replication augmentation in cells, fold increase | maximum fold increase | actives 0.005% (n = 220,000) | AID 1956; in the data active = maximum fold increase above about 1.5; tested in PC3 cells
# MT stabilize HCS – stabilizes microtubules in HeLa cells; % tubulin-high responders, % at 10 µM; actives 0.83% (n = 200,000); AID 2205; HeLa tubulin immunostaining HCS, 24 h; share of cells brighter than vehicle mean+2SD;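 active = plate Z-score above 3 for both tubulin-high and condensed-nucleus cell shares, with cell loss under 80%, at 10 µM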;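 also: anti alpha tubulin signal scored within the nucleus-defined area of each cell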
# Lmaj promast – reduces viability of Leishmania major promastigotes; resazurin fluorescence viability; inhibition, % at 10 µM; actives 9% (n = 200,000); AID 1063; in the data active = inhibition above about 50%;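 also: promastigotes grown with compound for 44 hours at 28 °C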
# Dynein transport – dynein cargo transport inhibition | 3617.4 mouse cells, GR-EGFP nuclear translocation imaging; test concentration mostly 20 µM; stimulated with dexamethasone, 1 µM; stronger effect = lower value | z-score, hits read low | actives 0.47% (n = 220,000);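 active = plate z-score of nuclear minus cytoplasmic receptor signal below a set negative limit, without overly bright fluorescence or cell loss, cut at about -3.5 in these data, passing the limit was not always enough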;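 also: z-score of nuclear minus cytoplasmic ring GR-EGFP intensity difference per well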
#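 Also added: dexamethasone, 1.0 µM final. Medium: tet-free, stripped-serum medium. Detection: fixed, Hoechst-stained cells imaged at 10x for EGFP. Read-out: nuclear-to-cytoplasmic GR-EGFP distribution per well. Times: induction 48 h, compound 1 h, agonist 30 min.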
# b-catenin transl – modulators of beta-catenin nuclear translocation; HeLa beta-catenin nuclear translocation, immunofluorescence imaging; nuclear translocation activity, % at 5 µM; actives 0.3% (n = 190,000); AID 1665;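 active = nuclear translocation activity above 50% at 5 µM, with a well cell count of 50 or more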;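 also: per-cell ratio of nuclear to cytoplasmic median beta-catenin stain intensity; plate controls were DMSO negative control for no effect and GSK-3 inhibitor IX positive control for full effect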
#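 Test system: human HeLa cell line; Doses: 5 µM primary, 0.02–20 µM confirmation; Incubation: 24 h compound exposure, 37°C; Detection: beta-catenin immunofluorescence imaging with DAPI; Read-out: beta-catenin nuclear/cytoplasmic ratio, % activation.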
# * marks the source's active call; other numbers are inactive results; i = inactive; / = no result shown. Only some compounds are listed: those with a hit (about 8.9% of all), similar ones and a draw of the others.
SMILES,HSV replic up,MT stabilize HCS,Lmaj promast,Dynein transport,b-catenin transl
COc1cc(CNCCO)cc(Br)c1OCc1ccccc1Cl,/,2,100*,0.37,6
Cc1ccc(OCc2nnc(SCc3ccc(C#N)cc3)n2-c2ccc(C)cc2)cc1,i,2,100*,-0.55,1
CN(CC1CCOCC1)C(=O)CC1C(=O)NCCN1Cc1cccc(Oc2ccccc2)c1 (centres undefined),i,3,-5,-1.2,-1
COc1ccccc1-c1cc(N)n[nH]1,i,2,-4,-0.8,/
O=C(N/N=C/c1ccc(O)c2ncccc12)c1cccc(Br)c1,i,29,100*,-0.47,4
O=C(O)CCCCCCNS(=O)(=O)c1ccccc1,i,1,-4,-1.2,/
O=C(NN=C1c2ccccc2-c2ccccc21)c1cccc(Br)c1,i,5,89*,0.37,-3
C=CCN1C(=O)C(O)(CC(=O)c2ccc(OC)cc2OC)c2cc(Br)ccc21 (centres undefined),i,2,74*,1.3,0
Cc1cccc(OCC(=O)NC2CCCc3ccccc32)c1C (centres undefined),i,1,61*,-0.82,-4
O=C(COc1ccc(Br)cc1Cl)NC(=O)NCc1ccccc1,i,2,54*,0.37,/
COc1ccccc1C1C(C(C)=O)=C(C)N=c2s/c(=C\c3cc(OC)c(OC)c(OC)c3)c(=O)n21 (centres undefined),i,5,55*,-0.62,-1
C/C(=N\NC(=O)CNC(=O)c1ccc2c(c1)OCO2)c1ccco1,i,2,53*,0.015,/
OCC1(CCOc2ccccc2)CCN(CCCn2cccn2)CC1,i,3,81*,-0.34,2
COc1ccc(-c2nn(-c3ccccc3)cc2/C=N/Nc2ccc3ccccc3n2)cc1OC,i,2,51*,0.62,/
CN(c1ccc(F)cc1)S(=O)(=O)c1ccc(Cl)c(C(=O)Nc2ccc3c(c2)CCC3)c1,i,2,4,0.46,-2
O=S(=O)(Nc1cc(Cl)ccn1)c1ccc(Cl)cc1,i,5,-2,1.3,/
CN1CCN(c2ccc([N+](=O)[O-])cc2/C=N/NC(=O)c2ccc(F)cc2)CC1,/,1,11,0.38,-6
C=CCc1c(C)nc(N2CCSCC2)[nH]c1=O,i,/,/,-0.04,-1
CCOc1cc2c(cc1OCC)C(c1ccccc1)N(c1ccccc1)C(=O)C2 (centres undefined),i,3,81*,-0.32,-1
Cn1c(SCC(=O)N2c3ccccc3Sc3ccccc32)nc2ccccc21,i,3,21,1.5,0
CCc1nc2scc(-c3ccc(C)cc3)c2c(=O)n1N,i,3,6,-0.017,1
Cc1ccc(SCCNC(=O)C(C)C)cc1,i,4,-1,-0.38,1
COc1ccc(OC)c(N2C(N)=C(C#N)C(c3ccc(OC)c(O)c3)C3=C2CC(C)(C)CC3=O)c1 (centres undefined),i,/,/,-0.16,1
CSc1nc2ccc3nc(NC(=O)C4COc5ccccc5O4)sc3c2s1 (centres undefined),i,8,78*,0.14,-1
Cc1cccc(OCCCC(=O)Nc2ccc(N(C)C)cc2)c1,i,3,97*,-0.36,/
SMILES,HSV replic up,MT stabilize HCS,Lmaj promast,Dynein transport,b-catenin transl
COC(=O)[C@@]1(Cc2ccc(F)cc2)[C@H]2c3cc(C(=O)N(C)C)n(Cc4ccccc4)c3C[C@H]2CN1C(=O)c1ccccc1,i,6,39,-0.44,-5
Cc1cc(=O)oc(C)c1C(=O)O,i,1,-6,-0.098,/
COc1ccc(CCN=C(NS(=O)(=O)c2ccc(Cl)cc2)c2ccccc2)cc1,i,4,66*,-0.54,-1
Cc1cc(C)c2[nH]c(=O)c(CN(Cc3cccs3)C(=S)NCc3ccco3)cc2c1,i,3,99*,0.098,2
COC(=O)c1cc(=O)n(-c2ccc(F)cc2)c(=Nc2ccc(F)cc2)s1,i,7,92*,-4.2*,-2
Cc1ccc(SCCNC(=O)/C=C/c2ccccc2Cl)cc1,i,1,2,-0.61,-1
CC(NC(=O)COC(=O)/C=C/c1ccco1)c1ccccc1 (centres undefined),i,3,-4,0.067,-1
CCN1/C(=C/c2ccc3cc(C)ccc3[n+]2CC)Sc2cc(C)ccc21,/,4,100*,-2.6,3
CCOc1cc(CNc2ncc(-c3ccc(OC)cc3)n2C)ccc1O,i,2,65*,-0.66,1
CCC(=NCCc1c(C)[nH]c2ccc(C)cc12)C1=C(O)CC(c2ccccc2)CC1=O (centres undefined),i,15*,36,0.49,135*
Cc1ccc(-c2nc3ccccc3c(=O)n2-c2c(C)n(C)n(-c3ccccc3)c2=O)cc1,i,/,/,-0.23,0
CC1CCN(C(=O)CCc2ccc(S(=O)(=O)NC(C)(C)C)cc2)CC1,i,2,-2,-0.84,-15
COc1ccc(/C=N/Nc2nc(Nc3ccccc3)nc(N3CCCCC3)n2)c(OC)c1,i,2,100*,-0.63,-2
O=C(Nc1ccccc1)c1ccc(Nc2c([N+](=O)[O-])cc([N+](=O)[O-])c3ccccc23)cc1,i,2,78*,0.018,0
S=C(Nc1ccc(Br)cc1)N1CCN(C2CCCCC2)CC1,i,2,88*,-0.61,1
COc1ccc2cc(C3C(C#N)=C(N)OC(C)=C3C(C)=O)c(Cl)nc2c1 (centres undefined),i,2,1,1.2,0
c1ccc(-c2nc(N3CCN(c4ccccc4)CC3)nc(-n3ccnc3)n2)cc1,i,4,67*,0.26,-3
O=C(NC(C(=O)N/N=C/c1c2ccccc2cc2ccccc12)c1n[nH]c(=O)c2ccccc12)c1ccccc1 (centres undefined),/,4,93*,-0.6,9
CCCCN(C)CCCNC(=O)c1cn(CC)c2ccc(S(=O)(=O)N3CCc4ccccc4C3)cc2c1=O,/,4,99*,0.7,-1
O=C(CC1C(=O)NCCN1C/C=C/c1ccccc1)NCCc1ccncc1 (centres undefined),i,4,0,1.4,1
Cc1ccc(Cn2nnc3c(=O)n(CC(=O)N4CCCc5ccccc54)cnc32)cc1,i,3,3,0.16,2
Cc1cccc(N2C(S)=C(C#N)C(=O)NC2c2cccs2)c1 (centres undefined),i,2,47,-1.5,1
Cc1ccc(C)c(OCCn2cc(/C=C(\C#N)C(=O)NCC3CCCO3)c3ccccc32)c1 (centres undefined),i,2,17,0.17,3
CCOc1ccc(NC(=O)C(=S)NC2CCCCC2)cc1,i,1,-3,2.3,0
Cc1ccc(NCCC(=O)c2cccs2)cc1,i,3,72*,1.1,-2
COC(=O)c1ccc2nc(NC(=O)COC(=O)CSc3nc(C)cc(C)n3)sc2c1,i,3,41,3.1,-3
O=C(Cn1nnc(-c2ccc(CN3CCOCC3)cc2)n1)N1CCCc2ccccc21,i,3,84*,0.41,0
CC(=O)Cc1ccccc1OC(=O)c1ccco1,i,2,1,-0.36,0
Cc1ccc(-n2c(C)cc(C(=O)COc3cccnc3[N+](=O)[O-])c2C)cc1,i,4,-2,0.28,0

# Compound activity: PubChem, several laboratories
